In ChEMBL document CHEMBL5303300, “EUbOPEN Chemogenomics Library - Multiplex” (2023):
Several values for one entry are separate records, joined by “and”; a condition that tells them apart may be missing. Identical values can stand only once.

What was measured:
[1] = test system: U2OS; test: Multiplex assay against U2OS; type: toxicity, cell-based; details: human, number of replicates 2
How it was run: (§1)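 Compound was added to live cells that had been stained at seeding with Hoechst33342, BioTracker Green Microtubule Cytoskeleton Dye, MitoTracker Red and Annexin V Alexa Fluor 680, and imaging followed on a CQ1 microscope at 37°C and 5% CO2. CellPathfinder machine-learning gating divided cells into Hoechst high-intensity objects or normal cells, normal cells into healthy, pyknosed or fragmented nuclei, and pyknosed cells into mitotic or apoptotic. Tubulin, mitochondrial-mass and membrane-permeability phenotypes are per cents of healthy-nucleus cells.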

[2] = test system: Fibroblast; test: Multiplex assay against human fibroblast; type: toxicity, cell-based; details: number of replicates 2; how it was run: as §1
[3] = 12 h, 1 µM, compound concentration 1 uM
[4] = 12 h, 10 µM, compound concentration 10 uM
[5] = 24 h, 1 µM, compound concentration 1 uM
[6] = 24 h, 10 µM, compound concentration 10 uM
[7] = 48 h, 1 µM, compound concentration 1 uM
[8] = 48 h, 10 µM, compound concentration 10 uM

N[C@@H]1c2cccnc2[C@H](OC(=O)N2CCC(n3c(=O)[nH]c4ncccc43)CC2)CC[C@H]1c1cccc(F)c1F [RIMEGEPANT]
Population Apoptotic (%) [1, 3]: 40% and 54%
Population Fragmented Nuclei (%) [1, 3]: 11% and 5%
Population Healthy Nuclei (%) [1, 3]: 79% and 84%
Population Hoechst High Intensity Objects (%) [1, 3]: 0%
Population Membrane Permeable-Phenotype (%) [1, 3]: 0% and 4%
Population Mitochondria Different-Phenotype (%) [1, 3]: 0% and 1%
Population Mitotic Cells (%) [1, 3]: 60% and 45%
Population Normal (%) [1, 3]: 100%
Population Pyknosed Nuclei (%) [1, 3]: 9%
Population Tubulin-Different-Phenotype (%) [1, 3]: 90% and 65%
Population Apoptotic (%) [1, 4]: 60% and 51%
Population Fragmented Nuclei (%) [1, 4]: 0% and 5%
Population Healthy Nuclei (%) [1, 4]: 88% and 83%
Population Hoechst High Intensity Objects (%) [1, 4]: 0%
Population Membrane Permeable-Phenotype (%) [1, 4]: 0% and 8%
Population Mitochondria Different-Phenotype (%) [1, 4]: 8% and 11%
Population Mitotic Cells (%) [1, 4]: 40% and 48%
Population Normal (%) [1, 4]: 100%
Population Pyknosed Nuclei (%) [1, 4]: 11% and 10%
Population Tubulin-Different-Phenotype (%) [1, 4]: 37% and 34%
Population Apoptotic (%) [1, 5]: 50% and 57%
Population Fragmented Nuclei (%) [1, 5]: 7% and 3%
Population Healthy Nuclei (%) [1, 5]: 82% and 86%
Population Hoechst High Intensity Objects (%) [1, 5]: 0%
Population Membrane Permeable-Phenotype (%) [1, 5]: 2% and 4%
Population Mitochondria Different-Phenotype (%) [1, 5]: 0% and 2%
Population Mitotic Cells (%) [1, 5]: 50% and 42%
Population Normal (%) [1, 5]: 100%
Population Pyknosed Nuclei (%) [1, 5]: 10% and 9%
Population Tubulin-Different-Phenotype (%) [1, 5]: 87% and 71%
Population Apoptotic (%) [1, 6]: 66% and 76%
Population Fragmented Nuclei (%) [1, 6]: 8% and 3%
Population Healthy Nuclei (%) [1, 6]: 79% and 89%
Population Hoechst High Intensity Objects (%) [1, 6]: 0%
Population Membrane Permeable-Phenotype (%) [1, 6]: 0% and 6%
Population Mitochondria Different-Phenotype (%) [1, 6]: 10% and 16%
Population Mitotic Cells (%) [1, 6]: 33% and 24%
Population Normal (%) [1, 6]: 100%
Population Pyknosed Nuclei (%) [1, 6]: 12% and 6%
Population Tubulin-Different-Phenotype (%) [1, 6]: 28% and 27%
Population Apoptotic (%) [1, 7]: 61% and 62%
Population Fragmented Nuclei (%) [1, 7]: 8% and 3%
Population Healthy Nuclei (%) [1, 7]: 77% and 89%
Population Hoechst High Intensity Objects (%) [1, 7]: 0%
Population Membrane Permeable-Phenotype (%) [1, 7]: 1%
Population Mitochondria Different-Phenotype (%) [1, 7]: 2% and 1%
Population Mitotic Cells (%) [1, 7]: 38% and 37%
Population Normal (%) [1, 7]: 100%
Population Pyknosed Nuclei (%) [1, 7]: 14% and 7%
Population Tubulin-Different-Phenotype (%) [1, 7]: 94% and 84%
Population Apoptotic (%) [1, 8]: 53% and 70%
Population Fragmented Nuclei (%) [1, 8]: 3%
Population Healthy Nuclei (%) [1, 8]: 73% and 86%
Population Hoechst High Intensity Objects (%) [1, 8]: 0%
Population Membrane Permeable-Phenotype (%) [1, 8]: 4% and 3%
Population Mitochondria Different-Phenotype (%) [1, 8]: 2% and 9%
Population Mitotic Cells (%) [1, 8]: 46% and 29%
Population Normal (%) [1, 8]: 100%
Population Pyknosed Nuclei (%) [1, 8]: 22% and 9%
Population Tubulin-Different-Phenotype (%) [1, 8]: 30% and 33%
Population Apoptotic (%) [2, 3]: 56% and 33%
Population Fragmented Nuclei (%) [2, 3]: 6% and 16%
Population Healthy Nuclei (%) [2, 3]: 56% and 69%
Population Hoechst High Intensity Objects (%) [2, 3]: 0% and 3%
Population Membrane Permeable-Phenotype (%) [2, 3]: 5% and 7%
Population Mitochondria Different-Phenotype (%) [2, 3]: 1% and 0%
Population Mitotic Cells (%) [2, 3]: 43% and 66%
Population Normal (%) [2, 3]: 100% and 96%
Population Pyknosed Nuclei (%) [2, 3]: 37% and 14%
Population Tubulin-Different-Phenotype (%) [2, 3]: 20% and 21%
Total Cell Count [2, 3]: 129 and 236
Population Apoptotic (%) [2, 4]: 47% and 44%
Population Fragmented Nuclei (%) [2, 4]: 14% and 13%
Population Healthy Nuclei (%) [2, 4]: 75%
Population Hoechst High Intensity Objects (%) [2, 4]: 0%
Population Membrane Permeable-Phenotype (%) [2, 4]: 9% and 14%
Population Mitochondria Different-Phenotype (%) [2, 4]: 5% and 4%
Population Mitotic Cells (%) [2, 4]: 52% and 55%
Population Normal (%) [2, 4]: 100%
Population Pyknosed Nuclei (%) [2, 4]: 10% and 11%
Population Tubulin-Different-Phenotype (%) [2, 4]: 61% and 59%
Total Cell Count [2, 4]: 183 and 237
Population Apoptotic (%) [2, 5]: 54% and 32%
Population Healthy Nuclei (%) [2, 5]: 60% and 61%
Population Hoechst High Intensity Objects (%) [2, 5]: 0% and 2%
Population Membrane Permeable-Phenotype (%) [2, 5]: 10% and 1%
Population Mitochondria Different-Phenotype (%) [2, 5]: 0%
Population Mitotic Cells (%) [2, 5]: 45% and 67%
Population Normal (%) [2, 5]: 99% and 97%
Population Pyknosed Nuclei (%) [2, 5]: 35% and 18%
Population Tubulin-Different-Phenotype (%) [2, 5]: 22% and 15%
Total Cell Count [2, 5]: 124 and 234
Population Apoptotic (%) [2, 6]: 47% and 64%
Population Fragmented Nuclei (%) [2, 6]: 12%
Population Healthy Nuclei (%) [2, 6]: 78% and 80%
